Measured values from different studies.
pEC50, pIC50: −log10 of the molar value.
Observed: cell growth or viability

For `Cc1cn(CC(c2cn(C)c3ccccc23)c2cn(C)c3ccccc23)nn1`, the inhibition was 17.1% (human Fibroblast; MTS; 20 µM; 24 h).
For `COC(=O)c1cccc(-c2cccc(Nc3nccc(NC4CCCCC4)n3)c2)c1`, the pEC50 was 5.12 (MV4-11; ATP luminescence; 72 h).
With `CC(C)(CO)Cn1nc(-c2ccc3nc(OC4CC4)ccc3c2)c2c(N)ncnc21` the GI50 was > 10 µM (CRL8155).
With `COC(C)(C)CCC[C@](C)(O)[C@H]1CC[C@]2(C)[C@@H]1[C@H](O)C[C@@H]1[C@@]3(C)CC[C@H](O)C(C)(C)[C@@H]3CC[C@]12C` the IC80 was > 100 µM (BEAS-2B; MTT; 72 h).
The inhibition of `CCCCCCCCCCCCCCCCOP(=O)([O-])OCC[N+](C)(C)C` is reported as 46.2% (human Fibroblast; MTS; 20 µM; 24 h).
`CCN(CC)CCOC(=O)C1(c2ccc([N+](=O)[O-])cc2)CCCC1` gave a pIC50 of < 4.70 (HN-6; 72 h).
`COc1cc(-c2ccc(-c3ccc(C(=N)N)nc3)s2)cc(OC)c1OC` has a GI50 of 1.87 µM (LOX IMVI; SRB).
`CC(C)=CCC[C@](C)(O)[C@H]1CC[C@]2(C)[C@@H]1[C@H](O)C[C@@H]1[C@@]3(C)CC[C@H](O[C@@H]4O[C@H](CO)[C@@H](O)[C@H](O)[C@H]4O[C@@H]4O[C@H](CO)[C@@H](O)[C@H](O)[C@H]4O)C(C)(C)[C@@H]3CC[C@]12C` has an IC20 of > 100 µM (BEAS-2B; MTT; 72 h).
For `CC(C)Nc1ccnc(Nc2cccc(C(C)(C)C)c2)n1`, the pEC50 was < 4.89 (MV4-11; ATP luminescence; 72 h).
The inhibition of `COC(=O)c1c(C)ncn1CC(c1c[nH]c2ccc(C)cc12)c1c[nH]c2ccc(C)cc12` is reported as 13.8% (human Fibroblast; MTS; 20 µM; 24 h).
The pEC50 of `c1ccc(-c2cccc(Nc3nccc(NC4CCCCC4)n3)c2)cc1` is reported as < 5.40 (MV4-11; ATP luminescence; 72 h).
For `CCc1ncn(CC(c2c[nH]c3ccc(C)cc23)c2c[nH]c3ccc(C)cc23)c1C(=O)OC`, the inhibition was 6.7% (human Fibroblast; MTS; 20 µM; 24 h).
The GI50 of `CC(C)(CO)Cn1nc(-c2ccc3cc(OC4CC4)ccc3c2)c2c(N)ncnc21` is reported as > 10 µM (CRL8155).
The pEC50 of `Fc1ccc(Nc2nccc(NC3CCCCC3)n2)cc1` is reported as < 5.52 (MV4-11; ATP luminescence; 72 h).
The pEC50 of `Cn1nnc2c(C(N)=O)ncn2c1=O` is reported as < 3.00 (SGC-7901).
For `COc1ccc(-c2ccc(-c3ccc(C(=N)N)nc3)s2)cc1`, the GI50 was 1.88 µM (LOX IMVI; SRB).
`COC(=O)c1cccc(-c2cccc(Nc3nccc(NC(C)C)n3)c2)c1` has a pEC50 of 5.31 (MV4-11; ATP luminescence; 72 h).
The pIC50 of `CC(C)c1ccccc1S(=O)(=O)c1cc(N)c2ncccc2c1[N+](=O)[O-]` is reported as < 4.70 (HN-6; 72 h).
